Measured values: ChEMBL document CHEMBL2146441, “2,6-Disubstituted imidazo[2,1-b][1,3,4]thiadiazoles: search for anticancer agents” (2012)

What was measured:
Type in all cases: functional
HCT-116 = experiment: Cytotoxicity against human HCT116 cells assessed as cell growth at 10^-5 M after 48 hrs by SRB assay; settings: HCT-116, 48 h, read-out: Activity
Summary of the method: (§1)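 NCI-60 five-dose screen. Cells were grown in RPMI 1640 with 5% FBS and seeded at 5000–40,000 cells/well according to doubling time. They were pre-incubated 24 h at 37 °C in 5% CO₂, and time-zero (Tz) plates were TCA-fixed at drug addition. Five 10-fold dilutions of DMSO stock were applied for 48 h. Read-out was SRB staining, 515 nm absorbance, with percent growth calculated versus Tz and untreated control.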

HCT-15 [1] = experiment: Cytotoxicity against human HCT15 cells assessed as cell growth at 10^-5 M after 48 hrs by SRB assay; settings: HCT-15, 48 h, read-out: Activity; summary of the method: as §1
OVCAR-8 = experiment: Growth inhibition of human OVCAR8 cells after 48 hrs by SRB assay; settings: OVCAR-8, 48 h; for CC50: read-out: LC50 (the source's name)
Summary of the method: (§2)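 Adherent NCI-60 lines grown in RPMI 1640 with 5% FBS, seeded at 5000–40,000 cells/well, and preincubated 24 h at 37 °C, 5% CO2. Compound, stocked in DMSO, given either once at 10^-5 M or at five 10-fold dilutions for 48 h. Cells fixed with cold TCA (final 10%), stained with 0.4% SRB, and read at 515 nm. GI50 taken as 50% reduction in net protein increase versus time-zero and control plates.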

[2] = Growth inhibition of human NCI-ADR-RES cells after 48 hrs by SRB assay; summary of the method: as §2
SK-OV-3 [3] = experiment: Growth inhibition of human SKOV3 cells after 48 hrs by SRB assay; settings: SK-OV-3, 48 h; for CC50: read-out: LC50 (the source's name); summary of the method: as §2
MDA-MB-468 = experiment: Growth inhibition of human MDA-MB-468 cells after 48 hrs by SRB assay; settings: MDA-MB-468, 48 h; summary of the method: as §2
CCRF-CEM [4] = experiment: Cytotoxicity against human CCRF-CEM cells assessed as cell growth at 10^-4 M after 48 hrs by SRB assay; settings: read-out: Activity
Summary of the method: (§3)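 NCI-60 screen: lines kept in RPMI 1640 with 5% FBS, seeded at 5000–40,000 cells/well by doubling time, preincubated 24 h at 37 °C in 5% CO2. Time-zero plates TCA-fixed at drug addition. DMSO stocks diluted in medium, 48 h exposure. Fixation in cold TCA (final 10% adherent, 16% suspension), 0.4% SRB stain, solubilised in 10 mM Tris base, A515. Percent growth computed against control and time-zero.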

[5] = Growth inhibition of human […] cells after 48 hrs by SRB assay
CCRF-CEM [6] = experiment: Cytotoxicity against human CCRF-CEM cells assessed as cell growth at 10^-7 M after 48 hrs by SRB assay; settings: read-out: Activity; summary of the method: as §3
SK-MEL-28 = experiment: Cytotoxicity against human SK-MEL-28 cells assessed as cell growth at 10^-7 M after 48 hrs by SRB assay; settings: SK-MEL-28, 48 h, read-out: Activity
UACC-62 = experiment: Cytotoxicity against human UACC62 cells assessed as cell growth at 10^-7 M after 48 hrs by SRB assay; settings: UACC-62, 48 h, read-out: Activity
SNB-75 = experiment: Cytotoxicity against human SNB75 cells assessed as cell growth at 10^-4 M after 48 hrs by SRB assay; settings: SNB-75, 48 h, read-out: Activity
SK-OV-3 [7] = experiment: Cytotoxicity against human SKOV3 cells assessed as cell growth at 10^-4 M after 48 hrs by SRB assay; settings: SK-OV-3, 48 h, read-out: Activity
786-0 [8] = experiment: Cytotoxicity against human 786-0 cells assessed as cell growth at 10^-4 M after 48 hrs by SRB assay; settings: 786-0, 48 h, read-out: Activity; summary of the method: as §3
[9] = Cytotoxicity against human Hs 578T cells assessed as cell growth at 10^-4 M after 48 hrs by SRB assay; settings: read-out: Activity; summary of the method: as §1
EKVX = experiment: Cytotoxicity against human EKVX cells assessed as cell growth at 10^-8 M after 48 hrs by SRB assay; settings: read-out: Activity; summary of the method: as §3
HT-29 = experiment: Cytotoxicity against human HT-29 cells assessed as cell growth at 10^-8 M after 48 hrs by SRB assay; settings: HT-29, 48 h, read-out: Activity; summary of the method: as §1
M14 = experiment: Cytotoxicity against human M14 cells assessed as cell growth at 10^-8 M after 48 hrs by SRB assay; settings: M14, 48 h, read-out: Activity
MDA-MB-435 = experiment: Cytotoxicity against human MDA-MB-435 cells assessed as cell growth at 10^-8 M after 48 hrs by SRB assay; settings: MDA-MB-435, 48 h, read-out: Activity
OVCAR-3 = experiment: Cytotoxicity against human OVCAR3 cells assessed as cell growth at 10^-8 M after 48 hrs by SRB assay; settings: OVCAR-3, 48 h, read-out: Activity
[10] = Cytotoxicity against human NCI-ADR-RES cells assessed as cell growth at 10^-8 M after 48 hrs by SRB assay; settings: read-out: Activity
COLO = experiment: Cytotoxicity against human COLO […] cells assessed as cell growth at 10^-6 M after 48 hrs by SRB assay; settings: read-out: Activity; summary of the method: as §3
HCT-15 [11] = experiment: Cytotoxicity against human HCT15 cells assessed as cell growth at 10^-6 M after 48 hrs by SRB assay; settings: HCT-15, 48 h, read-out: Activity; summary of the method: as §1
SK-MEL-2 = experiment: Cytotoxicity against human SK-MEL-2 cells assessed as cell growth at 10^-6 M after 48 hrs by SRB assay; settings: SK-MEL-2, 48 h, read-out: Activity
786-0 [12] = experiment: Cytotoxicity against human 786-0 cells assessed as cell growth at 10^-6 M after 48 hrs by SRB assay; settings: 786-0, 48 h, read-out: Activity; summary of the method: as §3
SN12C = experiment: Cytotoxicity against human SN12C cells assessed as cell growth at 10^-6 M after 48 hrs by SRB assay; settings: read-out: Activity
TK-10 = experiment: Cytotoxicity against human TK10 cells assessed as cell growth at 10^-6 M after 48 hrs by SRB assay; settings: TK-10, 48 h, read-out: Activity
UO-31 = experiment: Cytotoxicity against human UO31 cells assessed as cell growth at 10^-6 M after 48 hrs by SRB assay; settings: UO-31, 48 h, read-out: Activity
HOP-92 = experiment: Growth inhibition of human HOP92 cells after 48 hrs by SRB assay; settings: HOP-92, 48 h; for CC50: read-out: LC50 (the source's name); summary of the method: as §2
CCRF-CEM [13] = experiment: Cytotoxicity against human CCRF-CEM cells assessed as cell growth at 10^-5 M after 48 hrs by SRB assay; settings: read-out: Activity; summary of the method: as §3
HL-60 = experiment: Cytotoxicity against human HL60 cells assessed as cell growth at 10^-5 M after 48 hrs by SRB assay; settings: HL-60, 48 h, read-out: Activity; summary of the method: as §1
SR = experiment: Cytotoxicity against human SR cells assessed as cell growth at 10^-5 M after 48 hrs by SRB assay; settings: read-out: Activity

Compound: COc1ccc(-c2nn3cc(-c4cccc(N)c4)nc3s2)cc1
- growth at 10 µM (HCT-116): 16%
- growth at 10 µM (HCT-15 [1]): 36%
- GI50 (OVCAR-8): 4.97 µM
- TGI (OVCAR-8): 23 µM
- CC50 (OVCAR-8): 89.9 µM
- GI50 [2]: 4.46 µM
- LC50 [2]: > 100 µM
- TGI [2]: 55.1 µM
- GI50 (SK-OV-3 [3]): 2.72 µM
- TGI (SK-OV-3 [3]): 10.8 µM
- CC50 (SK-OV-3 [3]): 54.9 µM
- GI50 (MDA-MB-468): 1.83 µM
- LC50 (MDA-MB-468): > 100 µM
- TGI (MDA-MB-468): 9.32 µM
- growth at 100 µM (CCRF-CEM [4]): 6%
- GI50 [5]: 2.33 µM
- growth at 0.1 µM (CCRF-CEM [6]): 89%
- growth at 0.1 µM (SK-MEL-28): 95%
- growth at 0.1 µM (UACC-62): 90%
- growth at 100 µM (SNB-75): -49%
- growth at 100 µM (SK-OV-3 [7]): -68%
- growth at 100 µM (786-0 [8]): -93%
- growth at 100 µM [9]: -10%
- growth at 0.01 µM (EKVX): 81%
- growth at 0.01 µM (HT-29): 100%
- growth at 0.01 µM (M14): 101%
- growth at 0.01 µM (MDA-MB-435): 95%
- growth at 0.01 µM (OVCAR-3): 102%
- growth at 0.01 µM [10]: 100%
- growth at 1 µM (COLO): 94%
- growth at 1 µM (HCT-15 [11]): 86%
- growth at 1 µM (SK-MEL-2): 79%
- growth at 1 µM (786-0 [12]): 104%
- growth at 1 µM (SN12C): 73%
- growth at 1 µM (TK-10): 118%
- growth at 1 µM (UO-31): 60%
- GI50 (HOP-92): 0.114 µM
- TGI (HOP-92): 0.989 µM
- CC50 (HOP-92): 87.2 µM
- growth at 10 µM (CCRF-CEM [13]): 10%
- growth at 10 µM (HL-60): 19%
- growth at 10 µM (SR): 26%

Compound: COc1ccc(-c2nn3cc(-c4ccc(O)cc4O)nc3s2)cc1
- growth at 10 µM (HCT-116): -62%
- growth at 10 µM (HCT-15 [1]): 32%
- GI50 (OVCAR-8): 2.63 µM
- TGI (OVCAR-8): > 100 µM
- CC50 (OVCAR-8): > 100 µM
- GI50 [2]: 2.94 µM
- LC50 [2]: > 100 µM
- TGI [2]: 44.9 µM
- GI50 (SK-OV-3 [3]): 1.7 µM
- TGI (SK-OV-3 [3]): 3.62 µM
- CC50 (SK-OV-3 [3]): 7.72 µM
- GI50 (MDA-MB-468): 1.5 µM
- LC50 (MDA-MB-468): > 100 µM
- TGI (MDA-MB-468): 17.6 µM
- growth at 100 µM (CCRF-CEM [4]): 8%
- GI50 [5]: 1.92 µM
- growth at 0.1 µM (CCRF-CEM [6]): 92%
- growth at 0.1 µM (SK-MEL-28): 92%
- growth at 0.1 µM (UACC-62): 95%
- growth at 100 µM (SNB-75): -37%
- growth at 100 µM (SK-OV-3 [7]): -50%
- growth at 100 µM (786-0 [8]): -33%
- growth at 100 µM [9]: -1%
- growth at 0.01 µM (EKVX): 103%
- growth at 0.01 µM (HT-29): 98%
- growth at 0.01 µM (M14): 96%
- growth at 0.01 µM (MDA-MB-435): 97%
- growth at 0.01 µM (OVCAR-3): 102%
- growth at 0.01 µM [10]: 101%
- growth at 1 µM (COLO): 100%
- growth at 1 µM (HCT-15 [11]): 93%
- growth at 1 µM (SK-MEL-2): 85%
- growth at 1 µM (786-0 [12]): 90%
- growth at 1 µM (SN12C): 80%
- growth at 1 µM (TK-10): 101%
- growth at 1 µM (UO-31): 68%
- GI50 (HOP-92): 0.231 µM
- TGI (HOP-92): 2.68 µM
- CC50 (HOP-92): > 100 µM
- growth at 10 µM (CCRF-CEM [13]): 40%
- growth at 10 µM (HL-60): 33%
- growth at 10 µM (SR): 6%
